Measurements published in ChEMBL document CHEMBL4689842, “EUbOPEN Chemogenomics Library wave 1” (2021).
Several values for one entry are separate records, joined by “and”; a condition that tells them apart may be missing. Equal entries are not always repeated.

Key:
Type in all cases: toxicity, cell-based
U2OS [1] = assay: Incucyte cell viability with U2OS; details: human, 10 µM, compound concentration 10 uM; note: filed as whole numbers so only -1 and 0 and 1 occur
U2OS [2] = assay: Multiplex assay against U2OS; details: human, 1 µM, compound concentration 1 uM
How it was run: (§1)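 Imaging took place on a CQ1 microscope at 37°C and 5% CO2 once compound had been added to live cells stained at seeding with Hoechst33342, BioTracker Green Microtubule Cytoskeleton Dye, MitoTracker Red and Annexin V Alexa Fluor 680. CellPathfinder machine-learning gating classed cells as Hoechst high-intensity objects or normal cells, classed normal cells as having healthy, pyknosed or fragmented nuclei, and classed pyknosed cells as mitotic or apoptotic. Tubulin, mitochondrial-mass and membrane-permeability phenotypes are per cents of the healthy-nucleus cells.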

HEK-293T [3] = assay: Incucyte cell viability with HEK293T; details: human, 10 µM, compound concentration 10 uM; note: filed as whole numbers so only -1 and 0 and 1 occur
HEK-293T [4] = assay: Multiplex assay against HEK293T; details: human, 1 µM, compound concentration 1 uM; how it was run: as §1;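 for Population Tubulin-Different-Phenotype (%): share of the cells with healthy nuclei that show this phenotype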
Fibroblast [5] = assay: Incucyte cell viability with human fibroblast; details: 10 µM, compound concentration 10 uM; note: filed as whole numbers so only -1 and 0 and 1 occur
Fibroblast [6] = assay: Multiplex assay against human fibroblast; details: 1 µM, compound concentration 1 uM; how it was run: as §1
[7] = 6 h, replicate number 1, timepoint 6 hours
[8] = 12 h, replicate number 1, timepoint 12 hours
[9] = 18 h, replicate number 1, timepoint 18 hours
[10] = 24 h, replicate number 1, timepoint 24 hours

## COc1cc(Nc2ccnc3ccc(Br)cc23)cc(OC)c1OC
U2OS [1]; 0 h, replicate number 1, timepoint 0 hours
  Growth Rate: 0
U2OS [1]; [7]
  Growth Rate: 0
U2OS [1]; [8]
  Growth Rate: 0
U2OS [1]; [9]
  Growth Rate: 0
U2OS [1]; [10]
  Growth Rate: 0
U2OS [2]; 12 h, replicate 1
  Population Apoptotic (%): 45% and 33%
  Population Fragmented Nuclei (%): 9% and 8%
  Population Healthy Nuclei (%): 83% and 79%
  Population Hoechst High Intensity Objects (%): 6% and 5%
  Population Membrane Permeable-Phenotype (%): 22% and 14%
  Population Mitochondria Different-Phenotype (%): 28% and 29%
  Population Mitotic Cells (%): 54% and 66%
  Population Normal (%): 93% and 94%
  Population Pyknosed Nuclei (%): 7% and 11%
  Population Tubulin-Different-Phenotype (%): 39% and 14%
  Total Cell Count: 135 and 196
U2OS [2]; 12 h, replicate 2
  Population Fragmented Nuclei (%): 12% and 20%
  Population Healthy Nuclei (%): 70% and 71%
  Population Hoechst High Intensity Objects (%): 12% and 19%
  Population Membrane Permeable-Phenotype (%): 25% and 16%
  Population Mitochondria Different-Phenotype (%): 38% and 23%
  Population Normal (%): 87% and 80%
  Population Pyknosed Nuclei (%): 16%
  Population Tubulin-Different-Phenotype (%): 37% and 22%
  Total Cell Count: 102 and 150
U2OS [2]; 24 h, replicate 1
  Population Apoptotic (%): 31% and 83%
  Population Fragmented Nuclei (%): 11% and 13%
  Population Healthy Nuclei (%): 71% and 66%
  Population Hoechst High Intensity Objects (%): 6%
  Population Membrane Permeable-Phenotype (%): 18% and 16%
  Population Normal (%): 93%
  Population Pyknosed Nuclei (%): 17% and 20%
  Population Tubulin-Different-Phenotype (%): 21% and 22%
  Total Cell Count: 259 and 175
U2OS [2]; 24 h, replicate 2
  Population Fragmented Nuclei (%): 10% and 14%
  Population Healthy Nuclei (%): 58% and 59%
  Population Hoechst High Intensity Objects (%): 16%
  Population Membrane Permeable-Phenotype (%): 22% and 17%
  Population Mitochondria Different-Phenotype (%): 57% and 19%
  Population Normal (%): 83%
  Population Pyknosed Nuclei (%): 31% and 25%
  Population Tubulin-Different-Phenotype (%): 33% and 28%
  Total Cell Count: 113 and 193
HEK-293T [3]; [7]
  Growth Rate: 0
HEK-293T [3]; [8]
  Growth Rate: 0
HEK-293T [3]; [9]
  Growth Rate: 0
HEK-293T [3]; [10]
  Growth Rate: 0
HEK-293T [4]; 12 h, replicate 1
  Population Apoptotic (%): 21% and 25%
  Population Fragmented Nuclei (%): 24% and 18%
  Population Healthy Nuclei (%): 35% and 54%
  Population Hoechst High Intensity Objects (%): 16%
  Population Membrane Permeable-Phenotype (%): 12% and 4%
  Population Mitotic Cells (%): 78% and 74%
  Population Normal (%): 83%
  Population Pyknosed Nuclei (%): 40% and 27%
  Total Cell Count: 627 and 585
HEK-293T [4]; 12 h, replicate 2
  Population Apoptotic (%): 17% and 8%
  Population Fragmented Nuclei (%): 11% and 4%
  Population Healthy Nuclei (%): 59% and 75%
  Population Membrane Permeable-Phenotype (%): 3% and 0%
  Population Mitotic Cells (%): 82% and 91%
  Population Normal (%): 92% and 97%
  Population Pyknosed Nuclei (%): 29% and 20%
  Total Cell Count: 1015 and 1049
HEK-293T [4]; 24 h, replicate 1
  Population Apoptotic (%): 32% and 19%
  Population Fragmented Nuclei (%): 23% and 12%
  Population Healthy Nuclei (%): 41% and 67%
  Population Hoechst High Intensity Objects (%): 14% and 10%
  Population Membrane Permeable-Phenotype (%): 7%
  Population Mitotic Cells (%): 67% and 80%
  Population Normal (%): 85% and 89%
  Population Pyknosed Nuclei (%): 35% and 20%
  Population Tubulin-Different-Phenotype (%): 30% and 15%
  Total Cell Count: 604 and 574
HEK-293T [4]; 24 h, replicate 2
  Population Apoptotic (%): 14% and 7%
  Population Fragmented Nuclei (%): 11% and 8%
  Population Healthy Nuclei (%): 50% and 79%
  Population Hoechst High Intensity Objects (%): 8% and 3%
  Population Membrane Permeable-Phenotype (%): 2% and 1%
  Population Mitochondria Different-Phenotype (%): 55%
  Population Mitotic Cells (%): 86% and 92%
  Population Normal (%): 91% and 96%
  Total Cell Count: 1011 and 1289
Fibroblast [5]; [7]
  Growth Rate: 0
Fibroblast [5]; [8]
  Growth Rate: 0
Fibroblast [5]; [9]
  Growth Rate: 0
Fibroblast [5]; [10]
  Growth Rate: 0
Fibroblast [6]; 12 h, replicate 1
  Population Apoptotic (%): 51% and 75%
  Population Fragmented Nuclei (%): 26% and 28%
  Population Healthy Nuclei (%): 50% and 56%
  Population Hoechst High Intensity Objects (%): 11%
  Population Membrane Permeable-Phenotype (%): 5% and 4%
  Population Mitochondria Different-Phenotype (%): 22% and 8%
  Population Mitotic Cells (%): 48% and 25%
  Population Normal (%): 88%
  Population Pyknosed Nuclei (%): 23% and 15%
  Total Cell Count: 152 and 176
Fibroblast [6]; 12 h, replicate 2
  Population Apoptotic (%): 50%
  Population Fragmented Nuclei (%): 66% and 79%
  Population Hoechst High Intensity Objects (%): 49% and 39%
  Population Membrane Permeable-Phenotype (%): 11% and 0%
  Population Mitotic Cells (%): 50%
  Population Normal (%): 50% and 60%
  Population Pyknosed Nuclei (%): 6% and 11%
  Population Tubulin-Different-Phenotype (%): 11% and 0%
  Total Cell Count: 65 and 56
Fibroblast [6]; 24 h, replicate 1
  Population Apoptotic (%): 76%
  Population Fragmented Nuclei (%): 28% and 23%
  Population Healthy Nuclei (%): 55% and 61%
  Population Hoechst High Intensity Objects (%): 15%
  Population Membrane Permeable-Phenotype (%): 6% and 1%
  Population Mitochondria Different-Phenotype (%): 1%
  Population Mitotic Cells (%): 23%
  Population Normal (%): 84%
  Population Pyknosed Nuclei (%): 15%
  Total Cell Count: 189 and 165
Fibroblast [6]; 24 h, replicate 2
  Population Fragmented Nuclei (%): 65% and 71%
  Population Healthy Nuclei (%): 31% and 15%
  Population Hoechst High Intensity Objects (%): 42% and 34%
  Population Membrane Permeable-Phenotype (%): 9% and 0%
  Population Mitochondria Different-Phenotype (%): 18% and 40%
  Population Normal (%): 57% and 65%
  Population Tubulin-Different-Phenotype (%): 0% and 20%
  Total Cell Count: 61 and 49
